Rows were chosen to be rich in hits. Some 6.8% of all compounds tested hit in one or more screens of this group.
AI-2 QS mod: modulates the Vibrio harveyi AI-2 quorum sensing system. Vibrio harveyi JMH597 AI-2 luminescence/OD600 ratio, 9 h; active compounds read low; strain lacks LuxN and CqsS sensors; 0 = neutral-control median. activity change, % at 7.5 µM. 300,000 compounds, 0.4% hits. AID 2094; in the data active = activity change below about -75%, passing the limit was not always enough; inconclusive = no clear call, values can overlap the other calls;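 note: luminescence divided by OD600 gain over 9 h not by final OD600 alone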
HSF-1 act: increases HSF-1 driven luciferase reporter signal; NIH3T3-HGL HSF-1 luciferase reporter, MG132, 8 h; 100% = twice DMSO control signal; activation, % at 9 µM; 300,000 compounds, 1.7% hits; AID 504408;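 active = mean replicate activation of at least 50% with a set share of replicates each reaching 50%; inconclusive = only one of those two conditions met; inactive = mean below 50% and too few replicates reaching it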
PHOSPHO1 block: blocks human PHOSPHO1 phosphatase activity. recombinant PHOSPHO1, absorbance phosphatase assay. Q8TCT1. 290,000 compounds, 1.1% hits. inhibition, % at 13.3 µM; in the data active = inhibition above about 60%
HSF1 inhib: HSF1 inhibition; NIH3T3-HGL HSE-luciferase, MG132-induced, luminescence 8 h; active compounds read low; AID 2098; activity change, negative = inhibition, % at 7.5 µM (by protocol); 300,000 compounds, 0.77% hits;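 active = more than half of replicate wells show activity change below -50%, luminescence cut by over half; inconclusive = some wells, but at most half, below -50%; inactive = no replicate well below -50%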;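 note: luciferase reports HSF-1 transcriptional activity via heat shock element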
HCV core dimer: HCV core protein dimerization inhibition | TR-FRET GST/Flag-core106 dimerization, 1536-well | inhibition, % at 5 µM | 300,000 compounds, 0.33% hits;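 active = inhibition above the mean of all tested compounds plus 3 SD, set per screening campaign, cut at about 45% in these data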
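System: GST-tagged and Flag-tagged HCV core protein residues 1-106 / Input: core106 proteins, GST 13.5 nM and Flag 17 nM / Buffer or medium: KF-containing HEPES buffer, pH 7.45, DTT, CHAPS, BSA / Probe or stimulus: Eu-anti-GST and XL665-anti-Flag labelled anti-tag antibodies / Schedule: 4 h, 22.5 °C incubation / Technique: TR-FRET 671 and 617 nm emission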
ALR H2O2 inh: human ALR oxidase inhibition via reduced H2O2; P55789; purified ALR, DTT oxidation, H2O2 HRP-luminol luminescence; inhibition, % (concentration not given with the values); 290,000 compounds, 3.8% hits;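 active = mean replicate inhibition above about 79%, with every replicate also reaching it, limit read from the data; inconclusive = only one of the two criteria met; inactive = mean below limit and not every replicate reaching it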
Target sequence (P55789 whole entry, looked up): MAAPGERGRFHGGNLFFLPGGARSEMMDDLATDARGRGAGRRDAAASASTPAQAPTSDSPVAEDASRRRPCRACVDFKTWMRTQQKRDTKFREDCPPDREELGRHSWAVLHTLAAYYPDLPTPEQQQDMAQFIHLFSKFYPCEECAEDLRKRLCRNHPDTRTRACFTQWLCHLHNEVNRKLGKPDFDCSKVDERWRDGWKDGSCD
Hits are given with their value; i = inactive; ? = inconclusive; nt = no result shown.

SMILES	AI-2 QS mod	HSF-1 act	PHOSPHO1 block	HSF1 inhib	HCV core dimer	ALR H2O2 inh
CCOC(=O)c1sc(NC(=O)c2cc(-c3ccccc3C)nc3ccccc23)c(C#N)c1C	i	i	65	i	i	i
O=c1[nH]c2ccccc2nc1/C=C(\O)c1cccs1	i	i	i	i	i	i
CCCCC(=O)NNC(=S)NC(=O)c1ccc([N+](=O)[O-])cc1	i	i	61	i	i	i
Cc1ccc(-c2n[nH]c(=S)n2/N=C/c2cccs2)cc1	i	i	i	i	i	i
CC(C)(/C=N/O)N(O)C=C1C=CC(=O)C=C1	i	i	i	i	i	99
Cc1ccc(C(=O)NC(=C(Cl)Cl)S(=O)(=O)c2ccccc2)cc1	i	113	i	i	i	i
CC(C)(C)NC(=O)c1cccc(NC(=O)c2ccc3c(c2)C(=O)N(C(C)(C)C)C3=O)c1	i	i	i	i	i	i
Cc1sc(NC(=O)c2ccccc2F)c(CN2CCCCC2)c1C	i	57.7	i	i	i	95.2
Cc1ccc(CNC(=O)CS(=O)CC(=O)O)cc1 (stereo not drawn)	i	i	i	i	i	i
c1ccc(CSc2nc3ncncc3[nH]2)cc1	i	i	i	i	i	nt
CCOC(=O)N1CCC(NC(=O)CS(=O)(=O)Cc2nc(-c3ccc(OC)cc3)oc2C)CC1	i	i	i	i	i	i
COc1ccc(-c2cnc(SCC(=O)Nc3ccc4c(c3)OCO4)n2Cc2ccco2)cc1	i	i	102	i	nt	nt
Cc1ccc(NC(=O)CN2C(=O)NC3(CCc4ccccc43)C2=O)cc1S(=O)(=O)N1CCCCC1 (stereo not drawn)	i	i	nt	i	i	i
CCN(CC)c1ccc(/C=N/N2CCOCC2)cc1	i	i	i	i	i	98.6
C=CCOc1cccc(CNc2ccc3[nH]c(=O)[nH]c3c2)c1	i	i	i	i	i	99.1
O=C(c1ccc(N2CCN(C(=O)c3ccc(F)cc3F)CC2)cc1)c1cccc(F)c1	i	i	i	i	i	i
CC(NC(=O)C(=O)N1CCOCC1)C(c1cccs1)N1CCN(c2ccccc2)CC1 (stereo not drawn)	i	i	i	i	i	98
COC(=O)C1=COC(C)C2CN3CCc4c([nH]c5cc(OC)c(OC)cc45)C3CC12 (stereo not drawn)	i	i	i	i	i	i
O=C(O)c1ccccc1Nc1ccccc1	nt	nt	nt	nt	i	99.1
CN1c2ccccc2C(C)(C)[C@]12C=Cc1cc(O)ccc1O2	i	i	i	i	i	88
Clc1ccccc1OCc1nnc(-c2ccccc2Br)o1	i	i	i	i	i	i
Cc1cc(C(=O)COC(=O)c2ccc(O)cc2)c(C)n1CCc1ccc(F)cc1	i	i	i	i	i	nt
COc1cn(-c2ccccc2)nc1C(=O)NCc1ccccc1	i	i	i	i	i	i
Cc1cccc(N2C(=O)N3[C@H]4c5ccccc5OC[C@@H]4[C@@H](c4ccccc4)[C@@]3(C)C2=O)c1	nt	nt	nt	nt	nt	i
COc1ccc2c(COC(=O)CCS(=O)(=O)c3ccc(C)cc3)cc(=O)oc2c1	i	i	nt	-73	i	i
SMILES	AI-2 QS mod	HSF-1 act	PHOSPHO1 block	HSF1 inhib	HCV core dimer	ALR H2O2 inh
COCCC(=O)N1CCC(Oc2ccc(C(=O)NCCC3=CCCCC3)cc2)CC1	i	i	i	i	i	i
COc1cc(/C=C/c2ccc(O)cc2)cc(OC)c1	i	i	i	i	i	80
COc1ccc(-c2nc(CNS(=O)(=O)c3ccc(OC)c(OC)c3)cs2)cc1	i	i	i	-63	i	i
CCN(CC)c1ccc(/C=N/Nc2nc(C)cc(C)n2)cc1	i	i	i	i	i	98
COC(=O)c1cn(C(=O)/C=C/c2ccc(OC)c(OC)c2)c2ccccc12	i	61	i	i	i	i
CCN(CC)c1ccc(NC(=O)CN2C(=O)CSc3ncccc32)c(C)c1	i	i	i	i	i	97
CCCCN(CCCNc1ncnc2nc[nH]c12)c1ccccc1	i	i	i	i	i	93.4
Cc1ccc2cccnc2c1NC(=S)NC(=O)c1ccccc1	i	137	69	i	i	i
O=C(CSc1nccc(=O)[nH]1)Nc1cccc(S(=O)(=O)N2CCOCC2)c1	i	i	i	i	i	i
Cc1cc(=O)[nH]c2ccc(S(=O)(=O)NC3CCCCC3)cc12	i	i	i	i	i	i
